ChEMBL document CHEMBL1128448, “Synthesis and antifungal activity of new azole derivatives containing an N-acylmorpholine ring” (1995)
Converted amounts (≈) assume the structure as drawn.

Columns and labels:
Format in all cases: functional
Mus sp. [1] = test: In vivo evaluation of % survival rate after peroral administration on 5th day at dose 1 mg/kg; details: route oral, 1 mg/kg
Candida albicans [2] = test: In vitro evaluation of minimum inhibitory concentration against Candida albicans 76
Summary of the method: (§1)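 Stocks are 800 μg/mL in 50% ethanol. Each plate gets 10 μL of inoculum at 10^5 cfu/mL. Incubation at 25 °C, 48 h for yeasts and 120 h for dermatophytes and molds. Organisms are ATCC strains or clinical isolates.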

Mus sp. [3] = test: In vivo evaluation of % survival rate after peroral administration on 9th day at dose 1 mg/kg; details: route oral, 1 mg/kg
Kluyveromyces marxianus = test: In vitro evaluation of minimum inhibitory concentration against Candida pseudotropicalis 13; summary of the method: as §1
Mus sp. [4] = test: In vivo evaluation of % survival rate after peroral administration on 3rd day at dose 1 mg/kg; details: route oral, 1 mg/kg
Rattus norvegicus [5] = test: In vivo evaluation of antifungal activity against vaginal candidosis in rat at dose 0.5 mg/kg on 15th day
Summary of the method: (§2)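 Female Wistar rats, 10 per group, received estradiol 25 mg/kg sc on day -5. On day 0 they were infected intravaginally with C. albicans by sterile swab. Infection was confirmed on day 3 by culturing the swab in TSB and then on Sabouraud agar. Oral dosing was once daily on days 3, 4 and 5; controls got vehicle only. Vaginal swabs taken on days 10 and 15 were cultured and read the next day.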

Rattus norvegicus [6] = test: In vivo evaluation of antifungal activity against vaginal candidosis in rat at dose 0.25 mg/kg on 15th day
Summary of the method: (§3)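 Groups of 10 female Wistar rats given estradiol 25 mg/kg sc on day -5, infected intravaginally with C. albicans by sterile swab on day 0; infection confirmed on day 3 by swab culture (TSB, then Sabouraud agar). Oral dosing once daily on days 3, 4, 5; vehicle controls. Vaginal swabs cultured on days 10 and 15; read-out % cured (culture-negative).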

Mus sp. [7] = test: In vivo evaluation of % survival rate after peroral administration on 7th day at dose 1 mg/kg; details: route oral, 1 mg/kg
Rattus norvegicus [8] = test: In vivo evaluation of antifungal activity against vaginal candidosis in rat at dose 0.5 mg/kg on 10th day; summary of the method: as §2
Candida albicans [9] = test: In vivo evaluation of minimum inhibitory concentration against Candida albicans 60
Summary of the method: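 Broth macrodilution MIC following NCCLS M27-P, in RPMI-1640 buffered with 0.165 M MOPS. Fluconazole was dissolved in water and other drugs in DMSO. C. parapsilosis ATCC 22019 served as the reference strain in every run. MIC was the lowest concentration giving turbidity at or below the 80% inhibition standard.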

Rattus norvegicus [10] = test: In vivo evaluation of antifungal activity against vaginal candidosis in rat at dose 0.25 mg/kg on 10th day; summary of the method: as §3

**Q.** With `C[C@H]1N(C(=O)c2ccc(C(F)(F)F)cc2)CC(=O)O[C@@]1(Cn1cncn1)c1ccc(F)cc1F` as the molecule, how does the Survival (Mus sp. [1]) read?
**A.** Its Survival is 100%.

**Q.** And the MIC (Candida albicans [2])?
**A.** The MIC was 80 µg/mL (≈ 167 µM).

**Q.** What about the Survival (Mus sp. [3]) of the same molecule?
**A.** Its Survival is 10%.

**Q.** What about the MIC (Kluyveromyces marxianus) of the same molecule?
**A.** Its MIC is 80 µg/mL (≈ 167 µM).

**Q.** And the Survival (Mus sp. [4])?
**A.** Its Survival is 100%.

**Q.** What about the Cure rate (Rattus norvegicus [5]) of the same molecule?
**A.** Its Cure rate is 90%.

**Q.** What about the Cure rate (Rattus norvegicus [6]) of the same molecule?
**A.** Its Cure rate is 0%.

**Q.** What about the Survival (Mus sp. [7]) of the same molecule?
**A.** The Survival was 90%.

**Q.** And the Cure rate (Rattus norvegicus [8])?
**A.** The Cure rate was 90%.

**Q.** What about the MIC (Candida albicans [9]) of the same molecule?
**A.** Its MIC is 40 µg/mL (≈ 83.3 µM).

**Q.** And the Cure rate (Rattus norvegicus [10])?
**A.** Its Cure rate is 10%.
